Data published in ChEMBL document CHEMBL4359883, “4(1H)-quinolone derivatives overcome acquired resistance to anti-microtubule agents by targeting the colchicine site of β-tubulin” (Eur J Med Chem, 2019).
pIC50: −log10 of the molar value. Calls of active or inactive are those of the source. No cut-off for these calls is given here.

What was measured:
[1] = biological target: Tubulin (Homo sapiens) (UniProt P68371+Q9H4B7+P0DPH7+P68366+Q13509+Q71U36+P04350+Q3ZCM7+P07437+P68363+Q9BQE3+Q6PEY2+Q13885+Q9BVA1+Q9BUF5); assay: Inhibition of microtubule polymerization in human NCI-H1975 cells at 40 nM after 1 hr followed by exposure to cold and measured at 5 to 60 mins immunofluorescence based assay; assay type: cell-based
Outline: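 H1975 cells pretreated with 40 nM for 1 h, held cold for 30 min, then returned to 37 °C for varying times. Fixed and stained for α-tubulin by immunofluorescence with DAPI counterstain, then imaged by confocal microscopy.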

[2] = tested on: CL1-0; assay: Induction of apoptosis in human CL1-0 cells assessed as increase in cytochrome c level in cytosol at 20 to 40 nM after 24 hrs by immunoblotting analysis; assay type: functional, cell-based
[3] = tested on: NCI-H1975; assay: Induction of apoptosis in human NCI-H1975 cells assessed as increase in cytochrome c level in cytosol at 40 to 80 nM after 24 hrs by immunoblotting analysis; assay type: functional, cell-based
[4] = tested on: CL1-0; assay: Cell cycle arrest in human CL1-0 cells assessed as increase in cell population at G2/M phase after 24 hrs by propidium iodide-staining based flow cytometry; assay type: functional
Outline: (§1)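 Cells treated for 24 h, then trypsinized and fixed overnight in ice-cold 70% ethanol. Stained for 30 min with propidium iodide (10 µg/mL) plus RNase (20 µg/mL), and DNA content measured by flow cytometry. Mean ± SD.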

[5] = tested on: CL1-0; assay: Antiproliferative activity against human CL1-0 cells assessed as reduction in colony formation after 14 days by crystal violet staining based assay; assay type: functional, cell-based
Outline: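 Seeded at 1000 cells/well, cultured overnight, then treated with 12.5–200 nM for 14 days. Colonies fixed in 3.7% paraformaldehyde, stained with 0.04% crystal violet and dissolved in DMSO, then absorbance read at 590 nm. Mean ± SD.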

[6] = biological target: Tubulin alpha (Homo sapiens) (UniProt P0DPH7+P68366+Q71U36+P68363+Q9BQE3+Q6PEY2+A6NHL2+Q9NY65); assay: Induction of microtubule depolymerization in human NCI-H1975 cells assessed as increase in alpha tubulin soluble form by immunoblot analysis; assay type: cell-based
Outline: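 Lysate spun at 16,000 rpm for 15 min at room temperature. Soluble (monomer) and particulate (polymer) fractions immunoblotted for α-tubulin.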

[7] = Antiproliferative activity against human OECM1 cells assessed as reduction in cell viability after 72 hrs by MTS assay; assay type: functional, cell-based; settings: OECM1, 72 h
Outline: (§2)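 Cells plated at 2000/well, cultured overnight, then exposed to a range of compound concentrations for 72 h. MTS reagent added for 1–4 h at 37 °C and absorbance read at 490 nm. Cultured in RPMI 1640 or DMEM with 10% heat-inactivated FBS under 5% CO2. Data are the mean of three determinations.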

[8] = tested on: SK-OV-3; assay: Antiproliferative activity against human SKOV3 cells assessed as reduction in cell viability after 72 hrs by MTS assay; assay type: functional, cell-based; settings: SK-OV-3, 72 h; outline: as §2
[9] = tested on: NCI-H1975; assay: Induction of cell cycle arrest in human NCI-H1975 cells assessed as accumulation at mitotic phase after 24 hrs by high content imaging analysis; assay type: functional, cell-based
Outline: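 Cells exposed for 24 h, stained for phospho-histone H3 (S10), and imaged by high-content imaging. Mitotic index taken as the fraction of p-HH3-positive cells. Mean ± SD.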

[10] = Antiproliferative activity against human 82T cells assessed as reduction in cell viability after 72 hrs by MTS assay; assay type: functional, cell-based; outline: as §2
[11] = tested on: NCI-H1975; assay: Induction of mitotic arrest in human NCI-H1975 cells assessed as increase in cyclin B1 expression at 40 to 80 nM after 24 hrs by immunoblotting analysis; assay type: functional, cell-based
[12] = tested on: CL1-0; assay: Induction of mitotic arrest in human CL1-0 cells assessed as increase in phospho-histone H3 expression at 20 to 40 nM after 24 hrs by immunoblotting analysis; assay type: functional, cell-based
[13] = tested on: NCI-H1975; assay: Induction of apoptosis in human NCI-H1975 cells assessed as cleaved caspase 3 expression at 40 nM by immunoblotting analysis; assay type: functional, cell-based; settings: TDE = time-dependent effect
[14] = tested on: CL1-0; assay: Antiproliferative activity against human CL1-0 cells assessed as reduction in cell viability after 72 hrs by MTS assay; assay type: functional, cell-based; settings: CL1-0, 72 h; outline: as §2
[15] = tested on: CL1-0; assay: Induction of mitotic arrest in human CL1-0 cells assessed as increase in cyclin B1 expression at 20 to 40 nM after 24 hrs by immunoblotting analysis; assay type: functional, cell-based
[16] = tested on: CL1-0; assay: Cell cycle arrest in human CL1-0 cells assessed as increase in cell population at sub-G1 phase after 24 hrs by propidium iodide-staining based flow cytometry; assay type: functional; outline: as §1
[17] = tested on: CL1-0; assay: Induction of apoptosis in human CL1-0 cells assessed as cleaved caspase 9 after 24 hrs by immunoblotting analysis; assay type: functional, cell-based
[18] = tested on: NCI-H1975; assay: Induction of mitotic arrest in human NCI-H1975 cells assessed as increase in phospho-histone H3 expression at 40 to 80 nM after 24 hrs by immunoblotting analysis; assay type: functional, cell-based
[19] = tested on: IGROV-1; assay: Antiproliferative activity against human IGROV1 cells assessed as reduction in cell viability after 72 hrs by MTS assay; assay type: functional, cell-based; settings: IGROV-1, 72 h; outline: as §2
[20] = biological target: T1, Tubulin (Sus scrofa) (UniProt P02554+P02550); assay: Inhibition of porcine tubulin polymerization assessed as inhibition of formation of microtubule asters in centrosome after 8 mins immunofluorescence assay; assay type: protein assay
T1 sequence (P02550 whole entry, looked up): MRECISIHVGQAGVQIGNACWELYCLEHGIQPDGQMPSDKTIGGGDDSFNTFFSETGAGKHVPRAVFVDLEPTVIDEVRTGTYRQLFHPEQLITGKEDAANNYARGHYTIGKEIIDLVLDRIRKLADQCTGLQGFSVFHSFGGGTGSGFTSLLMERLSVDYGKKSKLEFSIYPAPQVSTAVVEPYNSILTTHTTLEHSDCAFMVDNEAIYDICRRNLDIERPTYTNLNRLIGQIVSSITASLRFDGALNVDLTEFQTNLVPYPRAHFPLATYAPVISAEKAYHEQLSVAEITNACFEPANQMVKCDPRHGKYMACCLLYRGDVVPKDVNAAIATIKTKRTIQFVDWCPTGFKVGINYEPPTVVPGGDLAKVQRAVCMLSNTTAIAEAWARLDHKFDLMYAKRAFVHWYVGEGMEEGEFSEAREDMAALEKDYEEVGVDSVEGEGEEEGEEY
T1 sequence (P02554 whole entry, looked up): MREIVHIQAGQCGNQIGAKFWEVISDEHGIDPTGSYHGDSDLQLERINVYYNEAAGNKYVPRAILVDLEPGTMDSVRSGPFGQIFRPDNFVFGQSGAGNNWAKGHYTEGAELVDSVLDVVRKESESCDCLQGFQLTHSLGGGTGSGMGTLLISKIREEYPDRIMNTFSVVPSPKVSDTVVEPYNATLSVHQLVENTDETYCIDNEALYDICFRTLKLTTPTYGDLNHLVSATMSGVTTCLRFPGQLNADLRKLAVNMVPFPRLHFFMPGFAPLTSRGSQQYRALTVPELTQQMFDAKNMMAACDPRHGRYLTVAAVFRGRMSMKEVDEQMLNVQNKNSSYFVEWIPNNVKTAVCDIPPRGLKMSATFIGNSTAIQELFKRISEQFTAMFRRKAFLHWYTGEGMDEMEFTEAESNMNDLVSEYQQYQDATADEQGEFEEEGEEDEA
Outline: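 Purified centrosomes incubated with compound, then with porcine tubulin in 80 mM PIPES, 1 mM MgCl2, 1 mM EGTA, 1 mM GTP, pH 6.8 for 8 min at 37 °C. Asters fixed in 1% glutaraldehyde and stained for α-tubulin. Fiber length measured on 20 asters per group; mean ± SD.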

[21] = biological target: T1, Tubulin (Sus scrofa); assay: Inhibition of porcine tubulin at 5 uM in presence of GTP measured every minute for 1 hr by microplate reader analysis; assay type: protein assay
[22] = Antitumour activity against human KBtax cells xenografted in Balb/c mouse assessed as reduction in tumour size at 8 mg/kg, ip administered 3 times per week and measured after 21 days (reference value: 1109 +/- 128.3 mm3); assay type: functional
[23] = tested on: Homo sapiens; assay: Induction of apoptosis in human KBtax cells xenografted in Balb/c mouse at 8 mg/kg, ip administered 3 times per week and measured after 21 days by TUNEL staining based histological analysis; assay type: functional, organism-based
Outline: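 1×10^7 KBtax cells injected subcutaneously into the right flank of 6-week-old BALB/c nude mice (n = 5 per group). Once tumors established, compound in DMSO given ip three times a week for 21 days. Tumor sections stained with H&E and by TUNEL.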

[24] = tested on: MDA-MB-231; assay: Antitumour activity against human MDA-MB-231 cells xenografted in Balb/c mouse assessed as tumour size at 4 mg/kg, ip administered three times per week and measured on day 35 (reference value: 218 +/- 20.9 mm3); assay type: functional
Outline: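 MDA-MB-231 tumours established in the right flank of 6-week-old BALB/c nude mice. Compound dissolved in DMSO was given ip three times weekly, with a DMSO vehicle group. Tumour volume calculated as 0.5W²L, measured before each dose and compared on day 35.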

[25] = Toxicity in Balb/c mouse xenografted with human KBtax cells assessed as serum creatinine level at 8 mg/kg, ip administered 3 times per week and measured after 21 days (reference value: 0.22 +/- 0.02 mg/dl); assay type: organism-based; settings: in vivo, 504 h

In the case of `CCOC(=O)c1ccc2nc(-c3ccccc3)cc(O)c2c1`, the Activity [1] was “Active”, the Activity [2] was “Active” and the Activity [3] was “Active”. For the same compound, the Activity [4] was “Dose-dependent effect”, the Activity [5] was “Active” and the Activity [6] was “Active”. The pIC50 [7] was 7.28, the pIC50 [8] was 7.30 and the Activity [9] was “Dose-dependent effect”. The pIC50 [10] was 7.46, the Activity [11] was “Active” and the Activity [12] was “Active”. For the same compound, the Activity [13] was “Tde”, the pIC50 [14] was 7.80 and the Activity [15] was “Active”. For the same compound, the Activity [16] was “Dose-dependent effect”, the Activity [17] was “Dose-dependent effect” and the Activity [18] was “Active”. For the same compound, the pIC50 [19] was 7.08, the inhibition [20] was “Active” and the “tubulin inhibition call (active/not active)” value [21] was “Active”.

With `CCOC(=O)c1ccc2[nH]c(-c3cccc(F)c3)cc(=O)c2c1` the Activity [22] was 528.4 mm3, the Activity [23] was “Active” and the Activity [24] was 105 mm3. The Activity [25] was 0.26 mg/dL.
